Here are results for 19 compounds from ChEMBL document CHEMBL4673367, “N-Benzyl-linoleamide, a Constituent of Lepidium meyenii (Maca), Is an Orally Bioavailable Soluble Epoxide Hydrolase Inhibitor That Alleviates Inflammatory Pain” (J Nat Prod, 2020).

Data set [1] has as its target T1, Bifunctional epoxide hydrolase 2 (Mus musculus, UniProt P34914).
T1 sequence (P34914 whole entry): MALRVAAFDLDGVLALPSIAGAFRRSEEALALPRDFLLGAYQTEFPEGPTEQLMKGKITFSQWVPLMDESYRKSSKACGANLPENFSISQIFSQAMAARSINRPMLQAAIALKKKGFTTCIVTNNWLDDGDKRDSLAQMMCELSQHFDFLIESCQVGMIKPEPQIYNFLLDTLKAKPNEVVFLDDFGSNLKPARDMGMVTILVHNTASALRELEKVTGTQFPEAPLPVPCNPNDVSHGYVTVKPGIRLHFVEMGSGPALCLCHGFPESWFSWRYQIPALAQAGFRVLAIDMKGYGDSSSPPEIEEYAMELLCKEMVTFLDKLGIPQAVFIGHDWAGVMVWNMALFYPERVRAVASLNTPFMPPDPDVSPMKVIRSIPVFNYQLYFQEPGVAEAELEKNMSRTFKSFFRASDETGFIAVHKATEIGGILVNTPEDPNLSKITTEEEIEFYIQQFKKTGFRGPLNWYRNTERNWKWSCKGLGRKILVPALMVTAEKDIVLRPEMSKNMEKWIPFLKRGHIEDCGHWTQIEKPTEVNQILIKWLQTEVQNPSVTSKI
Kind of data set: Inhibition of recombinant mouse sEH expressed in baculovirus expression system using MNPC as substrate by fluorescence-based assay. An outline of the steps: (§1)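 Recombinant human, mouse or rat sEH tested with serial dilutions of inhibitor in 96-well format. MNPC substrate at 5 μM final. Fluorescent 6-methoxynaphthaldehyde product read at ex 330 / em 465 nm. IC50 derived from these readings.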

Data set [2] has as its target T2, Bifunctional epoxide hydrolase 2 (Rattus norvegicus, UniProt P80299).
T2 sequence (P80299 whole entry): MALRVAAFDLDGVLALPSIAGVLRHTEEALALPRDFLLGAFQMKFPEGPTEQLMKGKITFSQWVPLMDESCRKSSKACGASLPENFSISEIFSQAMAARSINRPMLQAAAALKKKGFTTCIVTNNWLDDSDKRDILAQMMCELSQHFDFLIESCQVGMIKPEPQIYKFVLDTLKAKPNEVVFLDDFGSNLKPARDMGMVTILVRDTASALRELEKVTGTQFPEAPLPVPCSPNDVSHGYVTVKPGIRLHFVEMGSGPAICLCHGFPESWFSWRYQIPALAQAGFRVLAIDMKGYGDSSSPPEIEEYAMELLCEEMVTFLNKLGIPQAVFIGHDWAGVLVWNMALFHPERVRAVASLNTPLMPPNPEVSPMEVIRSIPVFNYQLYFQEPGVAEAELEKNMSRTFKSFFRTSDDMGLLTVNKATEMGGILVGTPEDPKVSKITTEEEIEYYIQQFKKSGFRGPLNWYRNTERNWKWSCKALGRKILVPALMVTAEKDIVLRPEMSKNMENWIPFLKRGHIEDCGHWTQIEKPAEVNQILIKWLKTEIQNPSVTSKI
Kind of data set: Inhibition of recombinant rat sEH expressed in baculovirus expression system using MNPC as substrate by fluorescence-based assay. An outline of the steps:
as §1

Data set [3] has as its target T3, Bifunctional epoxide hydrolase 2 (Homo sapiens, UniProt P34913).
T3 sequence (P34913 whole entry): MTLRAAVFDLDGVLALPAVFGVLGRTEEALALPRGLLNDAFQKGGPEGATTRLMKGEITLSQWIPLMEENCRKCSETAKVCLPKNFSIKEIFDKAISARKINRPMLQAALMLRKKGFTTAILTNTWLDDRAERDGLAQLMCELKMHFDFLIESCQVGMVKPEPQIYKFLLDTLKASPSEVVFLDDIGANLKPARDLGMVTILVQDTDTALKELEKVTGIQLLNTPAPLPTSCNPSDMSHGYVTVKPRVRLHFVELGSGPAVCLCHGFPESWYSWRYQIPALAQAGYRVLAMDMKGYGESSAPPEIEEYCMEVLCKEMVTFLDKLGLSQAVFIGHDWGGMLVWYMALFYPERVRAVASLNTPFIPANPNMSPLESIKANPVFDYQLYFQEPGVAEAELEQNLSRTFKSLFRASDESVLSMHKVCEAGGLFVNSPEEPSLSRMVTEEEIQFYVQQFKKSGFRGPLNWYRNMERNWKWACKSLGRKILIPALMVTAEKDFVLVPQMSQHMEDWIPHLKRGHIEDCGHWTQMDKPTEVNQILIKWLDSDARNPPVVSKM
Kind of data set: Inhibition of recombinant human sEH expressed in baculovirus expression system using MNPC as substrate by fluorescence-based assay. An outline of the steps:
as §1

For data set [4], the system named is Rattus norvegicus. Kind of data set: Antinociceptive activity against LPS-induced inflammatory pain Sprague-Dawley rat model assessed as increase in paw withdrawal threshold at 100 mg/kg, po measured up to 6 hrs by von Frey assay. The note with it: time hrs <=6. Format: functional, organism-based. The gist of the method: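 Male SD rats, n=4/group, randomized and blinded. Baseline von Frey mechanical withdrawal thresholds taken before dosing. Oral gavage of 100 mg/kg in 1 mL 100% NEOBEE 1053 (vehicle control alongside). Immediately after, 50 μL of 0.2 μg/mL LPS in saline injected intraplantar into one hind paw. Ipsilateral thresholds measured 3–5 times per rat per time point over 6 h. Expressed as percent of baseline, group mean ± SEM.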

The nature of data set [5]: Half life in Sprague-Dawley rat at 100 mg/kg, po measured up to 96 hrs by LC/MS/MS analysis. Format: ADME, organism-based. The note with it: in vivo. The gist of the method:
(§2)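 Male SD rats (8 weeks, 250–300 g, n=4/group) given a single oral gavage of 100 mg/kg in 100% NEOBEE 1053. Plasma concentrations followed over a 96-h time course. Blood processed and quantified by an earlier reported method. Parameters reported as mean ± SEM.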

Data set [6] is described as follows: Tmax in Sprague-Dawley rat at 100 mg/kg, po measured up to 96 hrs by LC/MS/MS analysis. The note with it: in vivo. Type of data set: ADME, organism-based. The gist of the method:
as §2

Data set [7] is described as follows: Cmax in Sprague-Dawley rat at 100 mg/kg, po measured up to 96 hrs by LC/MS/MS analysis. Format: ADME, organism-based. Further details: route oral, dose 100 mg/kg, time <=96. The note with it: in vivo. The gist of the method: as §2
A short description of data set [8]: AUC in Sprague-Dawley rat at 100 mg/kg, po measured up to 96 hrs by LC/MS/MS analysis. Format: ADME, organism-based. Further details: route oral, dose 100 mg/kg, time <=96. The note with it: in vivo. The gist of the method: as §2

Structures are written as SMILES. Active and inactive are the calls of the source.

One may read the IC50 as the concentration that inhibits the measured activity by half. Regarding `CCCCC/C=C\C/C=C\CCCCCCCC(=O)NCc1cccc(OC)c1`, the 50% inhibitory concentration (IC50) in data set [1] stood at 38 nM; in data set [2] it was 43 nM; in data set [3], 92 nM.

For `CCCCC/C=C\C/C=C\CCCCCCCC(=O)NCCc1ccccc1`, the IC50 in data set [1] was 91 nM; in data set [2] it was 33 nM.

Regarding `CCCCCCCCCCCCCCCCCC(=O)NCc1ccccc1`, the half-maximal inhibitory concentration (IC50) was 59600 nM in data set [1], 35800 nM in data set [2] and greater than 100000 nM in data set [3].

On to `CCCCCCCC/C=C\CCCCCCCC(=O)NCc1cccc(OC)c1`, for which the IC50 is 126 nM in data set [1], 84 nM in data set [2] and 241 nM in data set [3].

On to `CCCCCCCCCCCCCCCC(=O)NCc1ccc(OC)c(OC)c1`, for which the IC50 is greater than 100000 nM in data set [1], 15900 nM in data set [2] and 7060 nM in data set [3].

Take `CCCCC/C=C\C/C=C\C/C=C\C/C=C\CCCC(=O)NCc1cccc(OC)c1`: the concentration for half-maximal inhibition (IC50) in data set [1] was 73 nM; in data set [2], 22 nM; in data set [3] it was 55 nM.

Turning to `CC/C=C\C/C=C\C/C=C\CCCCCCCC(=O)NCc1cccc(OC)c1`, the values for the half-maximal inhibitory concentration (IC50) in data set [1], in data set [2] and in data set [3] were 27 nM, 9.3 nM and 76 nM, respectively.

As for `CCCCCCCCCCCCCCCCCC(=O)NCc1cccc(OC)c1`, the IC50 in data set [1] is 89900 nM; in data set [2] it was 28700 nM; in data set [3] it was 16100 nM.

Take `CCCCCCCC/C=C\CCCCCCCC(=O)NCc1ccccc1`: the 50% inhibitory concentration (IC50) in data set [1] stood at 265 nM; in data set [2], 198 nM; in data set [3], 893 nM.

On to `CC/C=C\C/C=C\C/C=C\C/C=C\C/C=C\CCCC(=O)NCc1ccccc1`, for which the IC50 in data set [1] worked out at 43 nM; in data set [2], 29 nM; in data set [3], 111 nM.

Turning to `CCCCCCCCCCCCCCCC(=O)NCc1ccccc1`, the values for the IC50 in data set [1], in data set [2] and in data set [3] were 422 nM, 370 nM and 524 nM, respectively.

As to `CCCCC/C=C\C/C=C\C/C=C\C/C=C\CCCC(=O)NCc1ccccc1`, the IC50 in data set [1] was found to be 50 nM; in data set [2], 40 nM; in data set [3], 123 nM.

Consider `CC/C=C\C/C=C\C/C=C\C/C=C\C/C=C\CCCC(=O)NCc1cccc(OC)c1`, for which the 50% inhibitory concentration (IC50) in data set [1] was found to be 49 nM; in data set [2], 18.6 nM; in data set [3] it was 63 nM.

With `CC/C=C\C/C=C\C/C=C\CCCCCCCC(=O)NCCc1ccccc1`, the IC50 was 39 nM in data set [1], 15 nM in data set [2] and 15 nM in data set [3].

The Tmax is the time at which the peak concentration occurs. Usually Cmax stands for the highest concentration seen after dosing. For orientation: AUC means the area under the concentration-time curve, a measure of exposure. Low values mean low exposure, high ones high exposure. `CCCCC/C=C\C/C=C\CCCCCCCC(=O)NCc1ccccc1`: in data set [4], the outcome was Active. Further, the IC50 in data set [1] was 44 nM; in data set [2], 41 nM; in data set [3], 155 nM. This compound also came in with a t1/2 in data set [5] of 9 h. Moreover, the time to peak (Tmax) in data set [6] came out at 3 h. In data set [7], this compound returned a maximum concentration (Cmax) of 519 nM. The compound also gave an AUC in data set [8] of 3690 nM·h.

Take `CC/C=C\C/C=C\C/C=C\CCCCCCCC(=O)NCc1ccc(OC)c(OC)c1`: the IC50 worked out at 122 nM in data set [1], 90 nM in data set [2] and 84 nM in data set [3].

In the case of `CCCCC/C=C\C/C=C\CCCCCCCC(=O)NCc1ccc(OC)c(OC)c1`, the figures for the IC50 in data set [1], in data set [2] and in data set [3] were 148 nM, 111 nM and 104 nM, respectively.

In the case of `CC/C=C\C/C=C\C/C=C\CCCCCCCC(=O)NCc1ccccc1`, the outcome in data set [4] was inactive. Further, the figures for the IC50 in data set [1], in data set [2] and in data set [3] were 28 nM, 23 nM and 134 nM, respectively. The t1/2 in data set [5] was 14.6 h. Further, the time to peak (Tmax) in data set [6] amounted to 6 h. The compound also registered a Cmax in data set [7] of 54 nM. This compound also registered an AUC in data set [8] of 723 nM·h.

Consider `CCCCCCCCCCCCCCCC(=O)NCc1cccc(OC)c1`, for which the half-maximal inhibitory concentration (IC50) in data set [1] amounted to 159 nM; in data set [2], 113 nM; in data set [3], 235 nM.
